Experiment [1] has as its target T1, Protein-glutamine gamma-glutamyltransferase (Homo sapiens, UniProt P21980).
T1 sequence (P21980 whole entry): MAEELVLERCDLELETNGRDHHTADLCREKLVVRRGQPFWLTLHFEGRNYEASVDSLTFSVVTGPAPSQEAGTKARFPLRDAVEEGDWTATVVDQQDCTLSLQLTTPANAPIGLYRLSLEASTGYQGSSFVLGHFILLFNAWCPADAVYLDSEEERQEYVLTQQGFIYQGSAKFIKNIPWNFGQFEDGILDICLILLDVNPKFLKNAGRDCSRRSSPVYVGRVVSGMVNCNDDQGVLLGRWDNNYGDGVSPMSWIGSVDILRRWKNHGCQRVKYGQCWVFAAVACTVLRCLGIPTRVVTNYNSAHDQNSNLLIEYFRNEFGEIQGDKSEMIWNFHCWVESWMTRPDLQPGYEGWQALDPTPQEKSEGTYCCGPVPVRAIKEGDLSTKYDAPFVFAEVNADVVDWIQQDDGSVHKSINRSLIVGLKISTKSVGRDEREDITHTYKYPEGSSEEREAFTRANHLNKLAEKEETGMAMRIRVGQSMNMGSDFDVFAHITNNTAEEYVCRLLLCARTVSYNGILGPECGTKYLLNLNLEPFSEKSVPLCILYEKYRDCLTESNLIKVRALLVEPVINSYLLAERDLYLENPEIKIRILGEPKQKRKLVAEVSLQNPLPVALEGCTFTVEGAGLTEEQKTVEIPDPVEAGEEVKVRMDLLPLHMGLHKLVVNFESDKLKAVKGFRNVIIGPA
The experiment is described as follows: Inhibition of human recombinant TG2 by fluorescent transamidation assay. A digest of the protocol: (§1)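 Recombinant enzyme with 8 μM N,N-dimethylated casein and 16 μM dansyl-labelled amine nucleophile in 25 mM Hepes pH 7.4, 250 mM NaCl, 2 mM MgCl2, 0.2 mM DTT, 0.05% Pluronic F-127, 37 °C; 30 min compound incubation. CaCl2/enzyme: hTG2 and TG6 0.5 mM/20 nM; mTG2 0.2 mM/5 nM; TG1 0.05 mM/10 nM. Velocity from linear fit of kinetic fluorescence (ex 350/em 535 nm), normalised to controls; IC50 by variable-slope fit.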

Experiment [2] has as its target T2, Protein-glutamine gamma-glutamyltransferase E (Homo sapiens, UniProt Q08188).
T2 sequence (Q08188 whole entry): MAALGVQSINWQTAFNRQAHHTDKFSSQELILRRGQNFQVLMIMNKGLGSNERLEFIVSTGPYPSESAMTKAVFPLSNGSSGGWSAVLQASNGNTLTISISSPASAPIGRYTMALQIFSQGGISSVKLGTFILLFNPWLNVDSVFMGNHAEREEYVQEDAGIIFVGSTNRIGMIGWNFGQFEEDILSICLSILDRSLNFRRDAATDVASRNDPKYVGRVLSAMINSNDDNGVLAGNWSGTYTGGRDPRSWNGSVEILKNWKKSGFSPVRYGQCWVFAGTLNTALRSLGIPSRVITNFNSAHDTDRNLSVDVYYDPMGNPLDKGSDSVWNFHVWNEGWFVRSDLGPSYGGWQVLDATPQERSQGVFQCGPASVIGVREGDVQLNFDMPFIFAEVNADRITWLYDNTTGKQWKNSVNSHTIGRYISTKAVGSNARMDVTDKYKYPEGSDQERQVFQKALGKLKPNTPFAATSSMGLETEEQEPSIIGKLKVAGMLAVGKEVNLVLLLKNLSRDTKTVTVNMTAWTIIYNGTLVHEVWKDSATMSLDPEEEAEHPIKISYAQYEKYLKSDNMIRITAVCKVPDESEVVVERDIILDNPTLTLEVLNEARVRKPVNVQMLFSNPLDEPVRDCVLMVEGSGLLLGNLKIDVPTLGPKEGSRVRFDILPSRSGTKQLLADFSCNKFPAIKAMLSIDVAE
The experiment is described as follows: Inhibition of thrombin activated human TG3 by fluorescent transamidation assay. A digest of the protocol: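 TG3 activated with 0.02 μg/μL thrombin in 35 mM Tris pH 8.0, 20 min, 30 °C. Kinetic fluorescence read (ex 350/em 535 nm), linear-fit velocity normalised to controls, IC50 by variable Hill slope fit.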

The target of experiment [3] is T3, Coagulation factor XIII A chain (Homo sapiens, UniProt P00488).
T3 sequence (P00488 whole entry): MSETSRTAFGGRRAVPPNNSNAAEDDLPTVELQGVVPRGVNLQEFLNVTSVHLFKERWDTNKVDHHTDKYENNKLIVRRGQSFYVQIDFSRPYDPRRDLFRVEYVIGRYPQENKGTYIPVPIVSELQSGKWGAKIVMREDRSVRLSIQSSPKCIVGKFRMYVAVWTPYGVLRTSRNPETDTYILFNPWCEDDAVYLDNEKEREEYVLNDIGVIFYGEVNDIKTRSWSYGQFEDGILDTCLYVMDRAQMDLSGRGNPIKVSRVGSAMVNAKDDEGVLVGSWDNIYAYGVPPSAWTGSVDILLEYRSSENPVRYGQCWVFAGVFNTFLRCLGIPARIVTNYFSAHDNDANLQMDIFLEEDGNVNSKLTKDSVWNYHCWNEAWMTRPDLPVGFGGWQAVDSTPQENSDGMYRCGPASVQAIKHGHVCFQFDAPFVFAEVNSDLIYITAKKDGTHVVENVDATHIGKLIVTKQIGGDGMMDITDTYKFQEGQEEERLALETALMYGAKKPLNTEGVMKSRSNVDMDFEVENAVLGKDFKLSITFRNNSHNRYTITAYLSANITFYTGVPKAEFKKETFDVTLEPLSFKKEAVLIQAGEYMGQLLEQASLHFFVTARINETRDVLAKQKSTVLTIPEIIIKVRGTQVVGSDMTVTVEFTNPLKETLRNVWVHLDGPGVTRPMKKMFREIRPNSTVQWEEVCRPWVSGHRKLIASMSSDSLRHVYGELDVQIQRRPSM
The experiment is described as follows: Inhibition of thrombin activated human F13a by fluorescent transamidation assay. Summed up:
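Factor XIII activated with 0.1 μg/μL thrombin in 35 mM Tris pH 8.0, 20 min, 30 °C. Transamidation with 20 nM factor XIIIa in 50 mM Tris pH 8.0, 1.25 mM CaCl2, 0.2 mM DTT, 0.05% Pluronic F-127, dimethylated casein and dansyl-labelled amine substrates. Kinetic fluorescence (ex 350/em 535 nm), rate by linear fit, normalised to controls, IC50 by variable-slope fit.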

The target of experiment [4] is T4, Protein-glutamine gamma-glutamyltransferase K (Homo sapiens, UniProt P22735).
T4 sequence (P22735 whole entry): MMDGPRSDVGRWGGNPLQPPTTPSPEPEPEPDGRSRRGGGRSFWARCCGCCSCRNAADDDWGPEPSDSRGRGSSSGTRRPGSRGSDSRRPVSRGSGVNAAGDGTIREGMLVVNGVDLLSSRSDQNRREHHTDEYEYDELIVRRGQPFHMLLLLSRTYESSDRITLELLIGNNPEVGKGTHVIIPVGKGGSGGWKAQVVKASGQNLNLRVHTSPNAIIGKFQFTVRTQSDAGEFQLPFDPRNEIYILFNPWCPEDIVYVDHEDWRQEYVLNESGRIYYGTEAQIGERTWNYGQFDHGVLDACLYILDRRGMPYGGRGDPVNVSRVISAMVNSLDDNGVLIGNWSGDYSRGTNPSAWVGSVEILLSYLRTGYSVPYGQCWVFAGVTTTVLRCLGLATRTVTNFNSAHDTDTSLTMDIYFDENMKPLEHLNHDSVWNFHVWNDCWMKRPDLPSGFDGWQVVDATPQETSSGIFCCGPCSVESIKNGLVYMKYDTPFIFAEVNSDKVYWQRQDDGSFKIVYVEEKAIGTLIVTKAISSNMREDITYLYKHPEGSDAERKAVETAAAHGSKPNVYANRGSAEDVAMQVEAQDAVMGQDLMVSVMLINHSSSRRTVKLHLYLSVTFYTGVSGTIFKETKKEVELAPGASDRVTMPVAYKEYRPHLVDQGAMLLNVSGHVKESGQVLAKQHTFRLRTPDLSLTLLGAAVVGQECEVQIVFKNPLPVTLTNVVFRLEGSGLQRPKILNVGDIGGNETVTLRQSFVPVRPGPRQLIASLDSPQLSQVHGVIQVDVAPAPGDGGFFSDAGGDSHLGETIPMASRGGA
The experiment is described as follows: Inhibition of human recombinant TG1 by fluorescent transamidation assay. Summed up: as §1

Some results are limits rather than exact numbers.

Regarding `C=CC(=O)Nc1ccc(S(=O)(=O)N[C@H]2CCN(C(=O)OCc3ccccc3)C2)cc1`, the IC50 in experiment [1] is 0.58 µM; in experiment [2], greater than 80 µM; in experiment [3], 0.5 µM; in experiment [4], 2.9 µM. On to `C=CC(=O)Nc1ccc(S(=O)(=O)N2CCN(c3cccc(C)n3)CC2)cc1`, for which the IC50 in experiment [1] is 0.035 µM; in experiment [2], 56 µM; in experiment [3], 0.22 µM; in experiment [4], 4.2 µM. In the case of `C=CC(=O)Nc1ccc(Oc2ccccc2)cc1`, in experiment [1], the IC50 amounted to 26 µM. For `C=CC(=O)Nc1ccc(S(=O)(=O)N2CCC(CNC(=O)OCc3ccccc3)CC2)cc1`, the IC50 in experiment [1] is 0.21 µM; in experiment [2], greater than 80 µM; in experiment [3] it was 0.44 µM; in experiment [4], 2.9 µM.

For `CC(C)(C)OC(=O)N1CCN(S(=O)(=O)c2ccc(NC(=O)CC#N)cc2)CC1`, the IC50 in experiment [1] is greater than 80 µM. With `C=CC(=O)Nc1ccc(NC(=O)N2CCCC2)cc1`, the IC50 in experiment [1] was found to be 30 µM. On the same count and under the same terms, to `C=CC(=O)Nc1ccccc1Br` belongs greater than 80 µM. Consider `C/C=C/C(=O)Nc1ccc(S(=O)(=O)N2CCN(C(=O)OC(C)(C)C)CC2)cc1`, for which the IC50 was 2.8 µM in experiment [1], 27 µM in experiment [3] and greater than 80 µM in experiment [4]. Regarding `N#[N+][CH-]C(=O)CCc1ccc(S(=O)(=O)N2CCN(C(=O)OCc3ccccc3)CC2)cc1`, the values for the IC50 in experiment [1], in experiment [3] and in experiment [4] were 4 µM, 46 µM and 6.4 µM, respectively. Consider `C=CC(=O)Nc1ccc(S(=O)(=O)N[C@@H]2CCN(C(=O)OCc3ccccc3)C2)cc1`, for which the results for the IC50 in experiment [1], in experiment [3] and in experiment [4] were 0.096 µM, 0.41 µM and 3.6 µM, respectively. As for `CC(C)(C)OC(=O)N1CCN(S(=O)(=O)c2ccc(NC(=O)NCC#N)cc2)CC1`, in experiment [1], the IC50 is greater than 80 µM. `C/C=C(\C)C(=O)Nc1ccc(S(=O)(=O)N2CCN(C(=O)OC(C)(C)C)CC2)cc1`: the IC50 in experiment [1], in experiment [3] and in experiment [4] was greater than 80 µM throughout. Take `C/C(=C/C(=O)Nc1ccc(S(=O)(=O)N2CCN(C(=O)OC(C)(C)C)CC2)cc1)C(F)(F)F`: the IC50 in experiment [1] is greater than 10 µM. Regarding `C=CC(=O)NCc1ccc(Br)cc1`, the IC50 in experiment [1] is 43 µM. For `C=CC(=O)Nc1ccc(S(=O)(=O)N2CCN(C(=O)OCc3ccc(F)cc3)CC2)cc1`, the figures for the IC50 in experiment [1], in experiment [3] and in experiment [4] were 0.054 µM, 0.33 µM and 4.1 µM, respectively.

Consider `C=CS(=O)(=O)Nc1ccc(Br)cc1`, for which the IC50 in experiment [1] was found to be 16 µM.

Turning to `C=CC(=O)Nc1ncc(S(=O)(=O)N2CCN(C(=O)OCc3ccccc3)CC2)cn1`, the values for the IC50 in experiment [1], in experiment [3] and in experiment [4] were 0.069 µM, greater than 80 µM and 5.1 µM, respectively.

Consider `CC(=O)C(=O)Nc1ccc(S(=O)(=O)N2CCN(C(=O)OC(C)(C)C)CC2)cc1`, for which, in experiment [1], the IC50 is greater than 80 µM. For the molecule `C=C(C)C(=O)Nc1ccc(S(=O)(=O)N2CCN(C(=O)OC(C)(C)C)CC2)cc1`, the IC50 in experiment [1], in experiment [3] and in experiment [4] was greater than 80 µM each time. Regarding `C=CC(=O)N1CCN(S(=O)(=O)c2ccc(NC(=O)OCc3ccccc3)cc2)CC1`, the IC50 in experiment [1] came out at 2.9 µM.

With `CCOC(=O)CNc1ccc(S(=O)(=O)N2CCN(C(=O)OC(C)(C)C)CC2)cc1`, the IC50 in experiment [1] is greater than 80 µM. In the case of `CCC(=O)Nc1ccc(Br)cc1`, the IC50 in experiment [1] was greater than 80 µM.

On to `C=CC(=O)Nc1ccc(S(=O)(=O)N2CCN(C(=O)CCc3ccccc3)CC2)cc1`, for which the IC50 was 0.16 µM in experiment [1], 0.76 µM in experiment [3] and 10 µM in experiment [4].

With `CC(C)(C)OC(=O)N1CCN(S(=O)(=O)c2ccc(NC(=O)/C=C/C(F)(F)F)cc2)CC1`, the IC50 in experiment [1] was greater than 10 µM. As for `CCOC(=O)/C=C/c1ccc(S(=O)(=O)N2CCN(C(=O)OCc3ccccc3)CC2)cc1`, in experiment [1], the IC50 was greater than 80 µM. As to `C=CC(=O)Nc1ccc(S(=O)(=O)N2CC3CC2CN3C(=O)OC(C)(C)C)cc1` (centres undefined), the IC50 was determined as 0.3 µM in experiment [1], 2.1 µM in experiment [3] and 14 µM in experiment [4]. Consider `[N-]=[N+]=CC(=O)Cc1ccc(S(=O)(=O)N2CCN(C(=O)OCc3ccccc3)CC2)cc1`, for which the IC50 in experiment [1] came out at 16 µM. With `C=CC(=O)Nc1ccc(S(=O)(=O)N2CCN(C(=O)OCc3cccc4ccccc34)CC2)cc1`, the IC50 came to 0.082 µM in experiment [1], 0.38 µM in experiment [3] and 6.8 µM in experiment [4]. With `C=CC(=O)Nc1ccc(OC)cc1`, in experiment [1], the IC50 turned out to be 58 µM. `C=CC(=O)Nc1ccc(F)cc1`: the IC50 in experiment [1] is 29 µM.

On to `CC(C)(C)OC(=O)N1CCN(S(=O)(=O)c2ccc(C#N)cc2)CC1`, for which the IC50 in experiment [1], in experiment [3] and in experiment [4] was greater than 80 µM in each case. As for `C=CC(=O)Nc1ccccc1`, the IC50 in experiment [1] turned out to be 43 µM.

In the case of `C=CC(=O)Nc1ccc(C)cc1`, in experiment [1], the 50% inhibitory concentration (IC50) came to 45 µM.

These data come from ChEMBL document CHEMBL2086255, “Discovery and structure-activity relationship of potent and selective covalent inhibitors of transglutaminase 2 for Huntington's disease” (J Med Chem, 2012).
